Molecular target: T1, Gamma-butyrobetaine dioxygenase (Homo sapiens, UniProt O75936)
T1 sequence (O75936 whole entry): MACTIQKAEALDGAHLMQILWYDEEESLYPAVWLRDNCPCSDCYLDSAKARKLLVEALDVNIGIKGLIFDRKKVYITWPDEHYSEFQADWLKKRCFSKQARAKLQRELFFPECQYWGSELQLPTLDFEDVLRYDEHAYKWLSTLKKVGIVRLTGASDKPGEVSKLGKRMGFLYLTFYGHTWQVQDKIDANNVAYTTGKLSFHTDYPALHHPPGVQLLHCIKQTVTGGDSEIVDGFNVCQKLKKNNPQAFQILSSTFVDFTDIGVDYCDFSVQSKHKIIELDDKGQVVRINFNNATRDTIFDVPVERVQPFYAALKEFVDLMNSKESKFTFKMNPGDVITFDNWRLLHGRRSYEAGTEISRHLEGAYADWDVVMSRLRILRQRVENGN
Experiment: Inhibition of human recombinant BBOX expressed in Saccharomyces cerevisiae AH22 assessed as formation of carnitine from gamma-butyrobetaine preincubated for 15 mins measured after 30 mins by UPLC-MS/MS analysis
How it was run: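 His-tagged BBOX purified by Ni affinity, desalting and Mono Q; tag cut with TEV. Assay (0.2 mL) held 20 mM K phosphate pH 7.0, 20 mM KCl, 3 mM 2-oxoglutarate, 0.25 mM Fe(II), 10 mM ascorbate, catalase and 0.6 μg enzyme. Screen at 100 or 1000 μM, then 6–8 concentrations. GBB 200 μM added after preincubation, 37 °C; stopped with cold acetonitrile/methanol. Logistic-fit IC50, mean ± SD of three experiments.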

IC50 [µM]	Structure (SMILES)
268	C[N+](C)(CCl)CCCC(=O)[O-]
> 1000	C[N+](C)(CCCC(=O)[O-])CC1CC1
> 1000	COC[N+](C)(C)CCCC(=O)[O-]
0.49	C[N+]1(CCCC(=O)O)CCCC1
24	C#CC[N+](C)(C)NCCC(=O)O
> 1000	C[N+](C)(CBr)CCCC(=O)[O-]
0.81	C[N+](C)(CCCC(=O)[O-])C1CCC1
> 1000	C[N+](C)(C)CCCc1nnn[nH]1
5.7	CC(C)[N+](C)(C)CCCC(=O)[O-]
1.7	C[N+](C)(C)CCCS(=O)(=O)[O-]
140	CC[N+](C)(C)NCCC(=O)[O-]
388	C[S+](C)CCCC(=O)[O-]
> 1000	C[N+](C)(C)C1CCCC(C(=O)[O-])C1 (stereo not given)
> 1000	C[N+](C)(C)CCCCC(=O)[O-]
> 1000	CCC[N+](C)(C)CCCC(=O)[O-]
> 1000	CC(C)[N+](C)(C)NCCC(=O)[O-]
343	CC(CCC(=O)[O-])[N+](C)(C)C (stereo not given)
6.7	CC[N+](C)(C)CCCS(=O)(=O)[O-] [ETHYL DIMETHYL AMMONIO PROPANE SULFONATE]
1.4	C#CC[N+](C)(C)CCCC(=O)[O-]
127	C=C[N+](C)(C)CCCC(=O)[O-]
0.09	CN(CCC(=O)[O-])[N+](C)(C)C
3.3	CC[N+](C)(C)CCCC(=O)[O-]
> 1000	C[N+](C)(CCCC(=O)[O-])Cc1ccccc1
> 1000	CC[N+](C)(CC)NCCC(=O)O
3.1	CCC[N+](C)(C)N(C)CCC(=O)[O-]
7.2	CC[N+](C)(C)N(C)CCC(=O)[O-]

Second part, the molecule before the results:

Structure (SMILES)	IC50 [µM]
C[N+](C)(CCO)CCCC(=O)[O-]	1000
C=CC[N+](C)(C)CCCC(=O)[O-]	2.7
C[N+](C)(CCCC(=O)[O-])CC1CCC1	> 1000
CCCC[N+](C)(C)CCCC(=O)[O-]	> 1000
CCN(CCC(=O)[O-])[N+](C)(C)C	2.8
C=CC[N+](C)(C)NCCC(=O)[O-]	119
C[N+](C)(CCN)NCCC(=O)[O-]	> 1000
C[N+](C)(CCCl)NCCC(=O)O	10.2
C[N+](C)(CCCC(=O)[O-])C1CCCC1	> 1000
C[N+](C)(CI)CCCC(=O)[O-]	1000
C[N+](C)(CCF)CCCC(=O)O	0.61
C[N+](C)(C)CCC[PH](=O)[O-]	0.52
C[N+](C)(CCCl)CCCC(=O)O	0.26
C=C[N+](C)(C)NCCC(=O)[O-]	6.8
C[N+](C)(C)C/C=C/C(=O)[O-]	3.8
C[N+](C)(CCO)NCCC(=O)[O-]	1000
C[N+](C)(C)CCCP(=O)(O)O	0.1
C[N+](C)(C)NCCP(=O)(O)O	117
O=C(O)CCCN1CCCC1	1000
CC[N+](C)(CC)CCCC(=O)[O-]	100
C[N+](C)(C)NCCS(=O)(=O)[O-]	87
C[N+](C)(CCCC(=O)[O-])C1CC1	2.1
C[N+](C)(C)CC(Cl)CC(=O)O (stereo not given)	459
CC[N+](C)(C)CCC[PH](=O)[O-]	0.53

Molecular target: T2, Gamma-butyrobetaine dioxygenase (Homo sapiens) (UniProt O75936)
T2 sequence (whole entry): T1 sequence (O75936 whole entry)
Experiment: Ratio of mildronate IC50 to compound IC50 for human recombinant BBOX

Ratio IC50	Structure (SMILES)
9	C=C[N+](C)(C)NCCC(=O)[O-]
3	CC(CCC(=O)[O-])[N+](C)(C)C (stereo not given)
3	CN(CCC(=O)[O-])[N+](C)(C)C

Molecular target: T1, Gamma-butyrobetaine dioxygenase
Experiment: Binding affinity to purified human BBOX by isothermal titration calorimetry analysis
How it was run: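 Human BBOX, purified and dialyzed, in 50 mM HEPES pH 7.4 with 100 mM KCl; cofactors and ligands dissolved in the same dialysate. N-oxalylglycine replaced 2-oxoglutarate and Ni(II) replaced Fe(II). Enzyme 26–75 μM per subunit. ITC at 25 °C: 0.2 μL first injection (discarded), then 19 × 2.0 μL. Dilution heats subtracted, low-c fitting, ≥3 repeats.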

Kd [µM]	Structure (SMILES)
4.1	CC(CCC(=O)[O-])[N+](C)(C)C (stereo not given)
9.3	CN(CCC(=O)[O-])[N+](C)(C)C

From ChEMBL document CHEMBL3232920, “Targeting carnitine biosynthesis: discovery of new inhibitors against γ-butyrobetaine hydroxylase” (J Med Chem, 2014)
